Hits are enriched below; roughly 1.9% of the tested compounds scored in any of these assays.
RAD52 anneal inh – inhibitors of human RAD52 DNA annealing. P43351. recombinant RAD52 DNA annealing, FRET fluorescence. inhibition, % at 18.7 µM. actives 0.46% (n = 360,000);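 active = every replicate showing at least 50% inhibition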
Target sequence (P43351 whole entry, looked up): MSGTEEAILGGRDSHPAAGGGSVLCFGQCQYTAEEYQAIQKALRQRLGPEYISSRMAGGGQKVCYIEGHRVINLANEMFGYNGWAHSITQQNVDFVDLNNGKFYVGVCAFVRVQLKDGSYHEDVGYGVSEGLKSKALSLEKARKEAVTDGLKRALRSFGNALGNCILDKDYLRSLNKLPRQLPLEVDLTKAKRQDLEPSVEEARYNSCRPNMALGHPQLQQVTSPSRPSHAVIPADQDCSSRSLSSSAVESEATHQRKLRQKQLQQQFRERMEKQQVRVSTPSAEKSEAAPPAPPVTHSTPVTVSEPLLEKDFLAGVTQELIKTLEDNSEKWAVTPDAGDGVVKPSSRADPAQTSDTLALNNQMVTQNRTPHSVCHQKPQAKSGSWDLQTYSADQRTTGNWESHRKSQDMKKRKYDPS
RAD54 branch – RAD54 (human) branch migration inhibition; Q92698; RAD54 Holliday junction branch migration, FAM/BHQ fluorescence; inhibition, % at 10.4 µM; actives 0.14% (n = 360,000); AID 602329;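 active = mean normalized replicate activity at least 40 and at least half of replicates scoring 40 or more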;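 note: 0% = median of neutral control wells and 100% = median of positive control wells; inhibitors cause a drop in the FAM fluorescence signal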
Cneo AK release – causes C. neoformans cell lysis | adenylate kinase release luminescence, 4 h; normalised: neutral wells 0, clomiphene wells 100 | lysis activity, % at 15 µM | actives 0.2% (n = 360,000);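 active = mean lysis activity across replicates of at least 80%, whatever share of replicates individually reach that level; inactive = mean lysis activity below 80%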
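Signal: Adenylate kinase release luminescence | Assay system: Log-phase Cryptococcus neoformans yeast cells | Input: Cells at 5 × 10^6 per mL | Buffer or medium: Fresh YPD growth medium | Compound: Single dose | Schedule: Static 4 h at 37 °C with compound, 1 h detection | Controls: Clomiphene | Read-out: Luminescence rise reflecting yeast cell lysis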
PglD DTNB – blocks C. jejuni PglD acetyltransferase activity; AID 602405; inhibition, % at 12.5 µM; actives 0.098% (n = 360,000); purified PglD enzyme, DTNB colorimetric CoA detection; in the data active = inhibition above about 16%, passing the limit was not always enough
rRNA inh HTS – selective bacterial rRNA inhibition in E. coli | GFP signal change (wild-type ribosome), % (concentration not given with the values) | E. coli WT GFP vs humanized-ribosome RFP mutants, fluorescence, 24 h; hits give low values; DMSO median 0, no signal -100 | actives 1.6% (n = 350,000);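 active = significant combined selectivity score with lowered wild-type GFP, culture density cut under 30%, mutant RFP and density less affected; inactive = any of these conditions unmet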
Numbers without * were called inactive; . = no result shown.

SMILES	RAD52 anneal inh	RAD54 branch	Cneo AK release	PglD DTNB	rRNA inh HTS
c1ccc2c(c1)[IH]c1ccccc1-2	47	52*	-1	-5	.
CCOc1ccc2nc(N=Nc3c(O)[nH]c(=S)[nH]c3=O)sc2c1	2	.	.	.	-34*
NC(N)=Nc1ccc2[nH]c3c(c2c1)C[C@@]1(O)[C@H]2Cc4ccc(O)c5c4[C@@]1(CCN2CC1CC1)[C@H]3O5	.	54*	-2	3	.
CC(C)NC(=O)N1CC2C(c3ccccc3)C(C1)N2C (stereo not given)	.	.	.	.	0
O=C(COC(=O)c1ccc(O)cc1)Nc1ccc(Cl)cc1C(=O)c1ccccc1	-9	.	.	.	-43*
CCCC(=O)NC(Oc1ccccc1Cl)C(Cl)(Cl)Cl (stereo not given)	-8	.	.	.	-20*
COc1cccc(N2CCN(Cc3ccc(Cl)cc3)CC2)c1	-142	5	-2	-1	-33*
COC(=O)[C@@H]1N[C@@H]2c3ccc(C4=CCCC4)c(=O)n3C[C@@H]2[C@H]1CO	-68	-6	-1	3	1
C[C@]12CCC3C(CC[C@H]4C[C@@H](O)CC[C@]34C)C1C[C@@H](O)C2=O (stereo not given in full)	-11	-5	0	4	-23*
COc1cccc(OC)c1C1=NCC(=O)Nc2c1oc1ccc(Br)cc21	-1	5	-1	-5	-28*
COc1ccc(C(C)=O)cc1CC(C(=O)c1ccc(C)cc1)N(C)C (stereo not given)	-20	0	1	4	1
CCCNS(=O)(=O)c1ccc(OCC(=O)N2CCN(Cc3ccc4c(c3)OCO4)CC2)c(C)c1	-5	.	.	.	-2
Cc1cc(OC(=O)N(C)C)nc(SCc2c(Cl)cccc2Cl)n1	-5	.	.	.	-18*
COc1ccccc1N1CCN(Cc2ccccc2Cl)CC1	.	-13	-4	6	.
FC(F)(F)CN1C[C@@H]2C(c3ccccc3)[C@H](C1)N2CC1CC1 (stereo not given in full)	.	.	.	.	-2
CCCCC/C(=N/O)c1c(C)[nH]c2ccccc12	0	.	.	.	-21*
CCOc1ccc2nc(N=Nc3c(O)[nH]c(=O)[nH]c3=O)sc2c1	-14	4	3	7	-20*
C[C@H]1CNCCN1c1ccc(N2CC[C@@H](O)C2)c(C#N)c1	-5	.	.	.	19
CC=Cc1ccc2n(c1=O)C[C@@H]1[C@@H](CO)[C@H](C(=O)N(C)C)N[C@H]21 (mixture of isomers)	-2	-5	-2	-1	2
CCOC(=O)[C@@H]1[C@@H]2NC(=S)N[C@@]1(C)Oc1ccccc12	14	-2	6	-3	.
O=C(c1ccc(Cl)cc1)C1CCCN(Cc2cccc3ncccc23)C1 (stereo not given)	-9	.	.	.	-31
COc1ccc(-c2nc3ccccc3c(=O)n2-c2cccnc2)cc1	.	-10	-2	-2	.
COc1cccc(N2CCN(Cc3cccc(Cl)c3)CC2)c1	-11	.	.	.	-24*
COc1ccc(-n2c(-c3ccc(C)cc3)nc3ccccc3c2=O)cc1	-7	.	.	.	-27*
CC=Cc1ccc2n(c1=O)C[C@@H]1[C@@H](CO)[C@H](C(=O)OC)[C@H]2N1S(=O)(=O)c1ccccc1C (mixture of isomers)	56*	-3	0	0	-4
SMILES	RAD52 anneal inh	RAD54 branch	Cneo AK release	PglD DTNB	rRNA inh HTS
COc1ccc(SCC2CN(C)CCC2c2ccc(F)cc2)cc1 (stereo not given)	13	.	.	.	-33*
CN1[C@@H]2CN(CC3CC3)C[C@H]1C2c1ccc(Br)cc1 (stereo not given in full)	.	.	.	.	-7
O=C1CN=C(c2ccc(Br)cc2)c2oc3ccccc3c2N1	.	7	-4	10	.
COc1ccccc1N1CCN(Cc2ccc(Br)cc2)CC1	-7	-13	-3	-2	-28*
CCN1[C@@H]2Cn3c(ccc(-c4ccc(OC)cc4)c3=O)[C@H]1[C@@H](C(=O)OC)[C@@H]2CO	1	5	-1	-1	-3
C/C=C/c1ccc(C2[C@H]3CNC[C@@H]2N3CC2CCCCC2)cc1 (stereo not given in full)	5	.	.	.	7
CC=Cc1ccc2n(c1=O)C[C@H]1[C@H](CO)[C@@H](C(=O)OC)[C@@H]2N1S(=O)(=O)c1ccccc1C (mixture of isomers)	53*	5	0	-1	-2
CCCC/C(=N/O)c1c(C)[nH]c2ccccc12	-13	.	.	.	-11
CCCNC(=O)[C@H]1[C@H](CO)[C@H]2Cn3c(cccc3=O)[C@@H]1N2CCC	.	-1	-2	2	3

Assay outcomes deposited in PubChem by Broad Institute.
